In ChEMBL document CHEMBL4312003, “Optimization of biaryloxazolidinone as promising antibacterial agents against antibiotic-susceptible and antibiotic-resistant gram-positive bacteria” (Eur J Med Chem, 2020):
≈ marks a conversion by molar mass, not a printed value.

Tests used:
[1] = Stability in simulated gastric acid assessed as compound remaining at pH 1.2 incubated for 1.5 hrs; assay type: ADME; conditions: read-out: Stability
[2] = Stability in human liver microsomes assessed as intrinsic clearance at 1.5 uM preincubated for 5 mins with NADPH and measured after 45 mins by LC/MS analysis; assay type: ADME, Microsome; conditions: read-out: CLH
In short: (§1)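 Compound solution at 1.5 µM with 0.75 mg/mL microsomes (before NADPH addition) was preincubated 5 min at 37 °C. Reactions were started with NADPH (6 mM stock). Samples were quenched with acetonitrile containing internal standard at 0, 5, 15, 30 and 45 min, then centrifuged, and the supernatant was diluted with water for LC/MS. Runs were in duplicate. T1/2 = ln2/k from the log-linear slope, and CLint was derived from T1/2.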

[3] = tested on: HepG2; assay: Cytotoxicity against human HepG2 cells assessed as reduction in cell viability incubated for 48 hrs by MTT assay; assay type: cell-based; conditions: HepG2, 48 h
In short: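 HepG2 cells were grown in RPMI1640 with 10% FBS and plated at about 4×10^4 cells/well in MEM. After 24 h at 37 °C in 5% CO2, compounds were added at the indicated final concentrations for 48 h. MTT was added (0.5 mg/mL final) for 4 h at 37 °C and the formazan dissolved in DMSO. Absorbance was read at 492 nm (630 nm reference). Each compound was tested three times; IC50 given as mean ± SD.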

[4] = Solubility of compound in water by UV spectrophotometric analysis; assay type: physicochemical
[5] = tested on: Enterococcus faecalis; assay: Potency index, ratio of rade-zolid MIC to compound MIC for antibacterial activity against linezolid-resistant Enterococcus faecalis by CLSI protocol based broth liquid microdilution method; assay type: functional
[6] = tested on: Enterococcus faecalis; assay: Antibacterial activity against linezolid-resistant Enterococcus faecalis assessed as complete reduction in bacterial cell growth by CLSI protocol based broth liquid microdilution method; assay type: functional
In short: (§2)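 Broth liquid microdilution per CLSI guidelines; isolates identified on an automated MicroScan system before testing. MIC taken as lowest concentration giving total inhibition of bacterial growth, reported in μg/mL. S. aureus ATCC29213 run as the control strain.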

[7] = tested on: Staphylococcus aureus; assay: Antibacterial activity against methicillin-sensitive Staphylococcus aureus assessed as complete reduction in bacterial cell growth by CLSI protocol based broth liquid microdilution method; assay type: functional; in short: as §2
[8] = tested on: Enterococcus faecium; assay: Antibacterial activity against clinical isolates of vancomycin-resistant Enterococcus faecium assessed as complete reduction in bacterial cell growth by CLSI protocol based broth liquid microdilution method; assay type: functional; in short: as §2
[9] = Stability in simulated gastric acid assessed as compound remaining at pH 1.2 incubated for 2 hrs; assay type: ADME; conditions: read-out: Stability
[10] = Stability in human liver microsomes assessed as compound remaining at 1.5 uM preincubated for 5 mins with NADPH and measured after 45 mins by LC/MS analysis; assay type: ADME, Microsome; conditions: liver microsomes, read-out: Stability; in short: as §1
[11] = Stability in human liver microsomes assessed as half life at 1.5 uM preincubated for 5 mins with NADPH and measured after 45 mins by LC/MS analysis; assay type: ADME, Microsome; in short: as §1
[12] = target: T1, MAO-A (Homo sapiens, UniProt P21397); assay: Inhibition of recombinant human MAO-A (active motif 31502) at 30 uM using luciferin as substrate incubated for 15 mins followed by substrate addition and measured after 60 mins by luminescence based method relative to control; conditions: probe luciferin
T1 sequence (P21397 whole entry): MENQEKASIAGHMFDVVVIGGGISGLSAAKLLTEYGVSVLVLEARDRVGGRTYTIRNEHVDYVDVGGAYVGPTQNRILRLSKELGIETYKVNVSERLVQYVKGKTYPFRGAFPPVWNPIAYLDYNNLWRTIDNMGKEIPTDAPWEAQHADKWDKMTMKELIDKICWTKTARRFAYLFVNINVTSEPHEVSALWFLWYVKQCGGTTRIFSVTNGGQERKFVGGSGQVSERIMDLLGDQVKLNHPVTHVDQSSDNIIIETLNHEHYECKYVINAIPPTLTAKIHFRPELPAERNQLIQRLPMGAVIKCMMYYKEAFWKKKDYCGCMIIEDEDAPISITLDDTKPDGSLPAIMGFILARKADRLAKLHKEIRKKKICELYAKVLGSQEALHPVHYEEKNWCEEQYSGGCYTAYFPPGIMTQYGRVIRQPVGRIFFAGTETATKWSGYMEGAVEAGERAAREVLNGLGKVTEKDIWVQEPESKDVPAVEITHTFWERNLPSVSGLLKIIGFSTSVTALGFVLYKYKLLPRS
In short: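 Recombinant human MAO-A was measured with the MAO-Glo kit, modified. Compounds were in DMSO (1% DMSO final) and preincubated with enzyme 15 min at room temperature. Luciferin-derivative substrate was then added and the reaction run 60 min at room temperature. Luciferase detection reagent was added for 20 min and luminescence read. Buffer without enzyme served as the 100% inhibition control; DMSO alone as the no-inhibition control. Percent inhibition = (Max − signal)/(Max − Min)×100.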

[13] = tested on: Enterococcus faecalis; assay: Antibacterial activity against clinical isolates of linezolid-resistant Enterococcus faecalis assessed as complete reduction in bacterial cell growth by CLSI protocol based broth liquid microdilution method; assay type: functional; in short: as §2
[14] = tested on: Enterococcus faecium; assay: Antibacterial activity against vancomycin-resistant Enterococcus faecium assessed as complete reduction in bacterial cell growth by CLSI protocol based broth liquid microdilution method; assay type: functional; in short: as §2
[15] = tested on: Enterococcus faecium; assay: Potency index, ratio of rade-zolid MIC to compound MIC for antibacterial activity against vancomycin-resistant Enterococcus faecium by CLSI protocol based broth liquid microdilution method; assay type: functional
[16] = tested on: Staphylococcus aureus; assay: Antibacterial activity against methicillin-resistant Staphylococcus aureus assessed as complete reduction in bacterial cell growth by CLSI protocol based broth liquid microdilution method; assay type: functional; in short: as §2
[17] = Stability in simulated gastric acid assessed as compound remaining at pH 1.2 incubated for 0.5 hrs; assay type: ADME; conditions: read-out: Stability
[18] = tested on: Staphylococcus aureus; assay: Potency index, ratio of rade-zolid MIC to compound MIC for antibacterial activity against Staphylococcus aureus ATCC 29213 by CLSI protocol based broth liquid microdilution method; assay type: functional
[19] = tested on: Staphylococcus aureus; assay: Potency index, ratio of rade-zolid MIC to compound MIC for antibacterial activity against methicillin-sensitive Staphylococcus aureus by CLSI protocol based broth liquid microdilution method; assay type: functional
[20] = tested on: Staphylococcus aureus; assay: Antibacterial activity against Staphylococcus aureus ATCC 29213 assessed as complete reduction in bacterial cell growth by CLSI protocol based broth liquid microdilution method; assay type: functional; in short: as §2
[21] = tested on: Staphylococcus aureus; assay: Antibacterial activity against clinical isolates of methicillin-sensitive Staphylococcus aureus assessed as reduction in bacterial cell growth by CLSI protocol based broth microdilution method; assay type: functional; in short: as §2
[22] = Stability in simulated gastric acid assessed as compound remaining at pH 1.2 incubated for 1 hr; assay type: ADME; conditions: read-out: Stability
[23] = tested on: Staphylococcus aureus; assay: Antibacterial activity against clinical isolates of methicillin-resistant Staphylococcus aureus assessed as complete reduction in bacterial cell growth by CLSI protocol based broth liquid microdilution method; assay type: functional; in short: as §2

SMILES | remaining at 1.5 h [1] | IC50 [3] | Ratio [5] | MIC [6] | MIC [7] | MIC [8] | remaining at 2 h [9] | inhibition at 1 h, 30 µM [12] | MIC [13] | MIC [14] | Ratio [15] | MIC [16] | remaining at 0.5 h [17] | Ratio [18] | Ratio [19] | MIC [20] | MIC [21] | remaining at 1 h [22] | MIC [23] | other results
CC(=O)NC[C@H]1CN(c2ccc(-c3ccc(/C=N/N4CCS(=O)(=O)CC4)nc3)c(F)c2)C(=O)O1 | 99.2% | > 25 µM | 2 - 4 | 0.25 µg/mL (≈ 0.511 µM) | 0.125 µg/mL (≈ 0.255 µM) | 0.5 µg/mL (≈ 1.02 µM) | 98.7% | 72% | 0.25 to 0.5 µg/mL (≈ 0.511 to 1.02 µM) | 0.125 µg/mL (≈ 0.255 µM) | 2 - 4 | 0.125 µg/mL (≈ 0.255 µM) | 99.7% | 2 - 4 | 2 - 4 | 0.125 µg/mL (≈ 0.255 µM) | 0.25 to 0.5 µg/mL (≈ 0.511 to 1.02 µM) | 99.4% | – | CLint scaled at 1.5 µM [2]: 4.25 mL/min/kg; solubility [4]: 68 µg/mL (≈ 139 µM); remaining at 0.75 h, 1.5 µM [10]: 93%; half-life at 1.5 µM ([11]; liver microsomes): 6.82 h
COC(=O)N1CCN(/N=C/c2ccc(-c3ccc(N4C[C@H](CNC(C)=O)OC4=O)cc3F)cc2O)CC1 | – | – | – | 0.5 µg/mL (≈ 0.974 µM) | 0.5 µg/mL (≈ 0.974 µM) | 2 µg/mL (≈ 3.89 µM) | – | – | 2 µg/mL (≈ 3.89 µM) | 0.5 µg/mL (≈ 0.974 µM) | – | 0.5 µg/mL (≈ 0.974 µM) | – | – | – | 0.5 µg/mL (≈ 0.974 µM) | 2 µg/mL (≈ 3.89 µM) | – | 2 µg/mL (≈ 3.89 µM) | –
CC(=O)NC[C@H]1CN(c2ccc(N3CCOCC3)c(F)c2)C(=O)O1 [LINEZOLID] | – | > 25 µM | – | > 16 µg/mL | 1 µg/mL (≈ 2.96 µM) | 1 to 4 µg/mL (≈ 2.96 to 11.9 µM) | – | – | > 16 µg/mL | 2 µg/mL (≈ 5.93 µM) | – | 1 µg/mL (≈ 2.96 µM) | – | – | – | 1 µg/mL (≈ 2.96 µM) | 1 to 4 µg/mL (≈ 2.96 to 11.9 µM) | – | – | Stability ([11]; microsomes, 0.75 h, 1.5 µM): Stable
CC(=O)NC[C@H]1CN(c2ccc(-c3ccc(/C=N/N4CCOCC4)nc3)c(F)c2)C(=O)O1 | – | – | 2 - 4 | 0.25 µg/mL (≈ 0.566 µM) | 0.25 µg/mL (≈ 0.566 µM) | 1 µg/mL (≈ 2.27 µM) | – | – | 0.25 to 0.5 µg/mL (≈ 0.566 to 1.13 µM) | 0.25 µg/mL (≈ 0.566 µM) | 2 - 4 | 0.125 µg/mL (≈ 0.283 µM) | – | 2 - 4 | 2 - 4 | 0.125 µg/mL (≈ 0.283 µM) | 0.25 to 0.5 µg/mL (≈ 0.566 to 1.13 µM) | – | – | –
CC(=O)NC[C@H]1CN(c2ccc(-c3ccc(/C=N/N4CCN(C)CC4)c(O)c3)c(F)c2)C(=O)O1 | 12.2% | > 25 µM | – | 0.25 µg/mL (≈ 0.532 µM) | 0.12 µg/mL (≈ 0.256 µM) | 1 µg/mL (≈ 2.13 µM) | 5.3% | – | 1 µg/mL (≈ 2.13 µM) | 0.25 µg/mL (≈ 0.532 µM) | – | 0.125 µg/mL (≈ 0.266 µM) | 69.8% | – | – | 0.125 µg/mL (≈ 0.266 µM) | 0.5 to 1 µg/mL (≈ 1.06 to 2.13 µM) | 35% | – | –
CC(=O)NC[C@H]1CN(c2ccc(-c3ccc(/C=N/N4CC[S+]([O-])CC4)c(O)c3)c(F)c2)C(=O)O1 | – | – | – | 0.25 µg/mL (≈ 0.512 µM) | 0.25 µg/mL (≈ 0.512 µM) | 0.5 µg/mL (≈ 1.02 µM) | – | 88% | 0.5 µg/mL (≈ 1.02 µM) | 0.25 µg/mL (≈ 0.512 µM) | – | 0.125 µg/mL (≈ 0.256 µM) | – | – | – | 0.25 µg/mL (≈ 0.512 µM) | 0.5 µg/mL (≈ 1.02 µM) | – | 0.5 to 1 µg/mL (≈ 1.02 to 2.05 µM) | –
